According to ChEMBL document CHEMBL2346557 (Bioorg Med Chem, 2013):
The source made the active and inactive calls. No cut-off for these calls is given here.

How the values were obtained:
[1] = target: T1, Glucocorticoid receptor (Mus musculus) (UniProt P06537); assay: Induction of glucocorticoid receptor nuclear translocation in mouse C2C12 cells at 1 x 10^-5 to 1.69 x 10^-10 M by chemiluminescence assay relative to control; type: cell-based
T1 sequence (whole entry): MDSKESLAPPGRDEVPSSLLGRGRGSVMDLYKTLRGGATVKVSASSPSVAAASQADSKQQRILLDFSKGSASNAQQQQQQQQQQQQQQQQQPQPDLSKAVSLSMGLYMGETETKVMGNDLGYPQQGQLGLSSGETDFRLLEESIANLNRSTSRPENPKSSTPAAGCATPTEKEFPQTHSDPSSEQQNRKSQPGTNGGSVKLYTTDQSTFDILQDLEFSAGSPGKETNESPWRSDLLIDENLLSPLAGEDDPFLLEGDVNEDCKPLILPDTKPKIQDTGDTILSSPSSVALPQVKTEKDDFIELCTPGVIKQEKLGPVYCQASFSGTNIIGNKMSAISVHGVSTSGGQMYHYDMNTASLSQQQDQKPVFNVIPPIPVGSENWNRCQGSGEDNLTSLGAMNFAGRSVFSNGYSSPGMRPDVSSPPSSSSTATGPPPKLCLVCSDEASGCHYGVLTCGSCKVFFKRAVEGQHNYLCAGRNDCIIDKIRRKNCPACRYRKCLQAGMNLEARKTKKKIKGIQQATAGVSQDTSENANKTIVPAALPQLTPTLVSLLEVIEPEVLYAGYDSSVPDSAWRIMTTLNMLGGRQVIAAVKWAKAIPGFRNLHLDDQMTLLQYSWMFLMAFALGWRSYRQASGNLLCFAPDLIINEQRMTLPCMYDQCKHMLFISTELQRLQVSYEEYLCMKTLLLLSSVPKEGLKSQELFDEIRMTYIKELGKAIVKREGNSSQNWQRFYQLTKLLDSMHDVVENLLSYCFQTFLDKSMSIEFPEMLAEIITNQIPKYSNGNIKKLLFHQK
Outline: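 GR nuclear translocation measured by DiscoveRx in PathHunter cells using enzyme-fragment complementation. ProLink-tagged GR recruits a nuclear steroid receptor co-activator peptide fused to the enzyme acceptor, giving a chemiluminescent signal.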

C2C12 = assay: Cytotoxicity against mouse C2C12 cells assessed as cell viability at 0.01 to 100 ug/mL after 24 hrs by MTT assay; type: cell-based; settings: c2c12, 24 h
Outline: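 MTT viability run on C2C12 cells grown and treated alongside the NF-κB reporter plates, with drug at 0.01–100 µg/ml and DMSO vehicle. Viability is expressed as percent of untreated cells. A one-way repeated-measures ANOVA tested for a concentration effect.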

[2] = Inhibition of TNFalpha-induced NFkappaB activation in mouse C2C12 cells incubated for 24 hrs prior to TNFalpha induction measured after 24 hrs by luciferase reporter gene assay; type: cell-based
Outline: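 C2C12 myoblasts in growth medium and myotubes in differentiating medium, each stably carrying an NF-κB response element–luciferase reporter. Cells were washed, lysed and luciferase read; TNF-α alone was set as 100%. IC50 was calculated. SD shown.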

[3] = AUClast in CD1 mouse at 50 mg/kg, po; type: ADME, organism-based; design: time 0 - last, dose 50 mg/kg, route oral; settings: plasma
Outline: (§1)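 CD1 mice (n = 3 per compound) were dosed orally at 50 mg/kg as an aqueous emulsion in 30% Labrafil. Blood was drawn at 0, 5, 15 and 30 min and 1, 2, 4, 8 and 24 h. Bioavailability and other parameters were calculated from the plasma profiles and compared against the intravenous arm.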

[4] = Mean residence time in CD1 mouse at 10 mg/kg, iv; type: ADME, organism-based; design: dose 10 mg/kg, route intravenous; settings: in vivo
Outline: (§2)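 CD1 mice (n = 3 per compound) given 10 mg/kg as a single tail-vein injection in a pH 7.0 solution of 10% ethanol plus PEG400 (some compounds also with 10% DMSO). Blood was sampled at 0, 5, 15 and 30 min and 1, 2, 4, 8 and 24 h. Parameters were derived from the plasma concentration–time profiles.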

Mus musculus [5] = assay: Total unbound Cmax in CD1 mouse at 10 mg/kg, iv; type: ADME, organism-based; design: dose 10 mg/kg, route intravenous; settings: in vivo
Mus musculus [6] = assay: Total unbound Cmax in CD1 mouse at 50 mg/kg, po; type: ADME, organism-based; design: dose 50 mg/kg, route oral; settings: in vivo
Mus musculus [7] = assay: Total unbound AUC (0 to infinity) in CD1 mouse at 10 mg/kg, iv; type: ADME, organism-based; design: dose 10 mg/kg, route intravenous; settings: in vivo
[8] = Metabolic stability in human liver microsomes assessed as compound remaining at 2 uM measured at 1 hr; type: ADME, Microsome; settings: read-out: Stability
Outline: (§3)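 Liver microsomes (human, or male monkey, dog, rat or mouse) at 0.5 mg/mL final with 2 µM compound, 5 mM MgCl2 and 5 mM PBS. The reaction was started with 1 mM NADPH and run at 37 °C. Verapamil was the positive control; water replaced NADPH in the negative control. Read-out was percent parent remaining at 1 h.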

[9] = AUClast in CD1 mouse at 10 mg/kg, iv; type: ADME, organism-based; design: time 0 - last, dose 10 mg/kg, route intravenous; settings: plasma; outline: as §2
[10] = Metabolic stability in mouse liver microsomes assessed as compound remaining at 2 uM measured at 1 hr; type: ADME, Microsome; settings: read-out: Stability; outline: as §3
[11] = Tmax in CD1 mouse at 50 mg/kg, po; type: ADME, organism-based; design: dose 50 mg/kg, route oral; settings: in vivo; outline: as §1
[12] = Metabolic stability in monkey liver microsomes assessed as compound remaining at 2 uM measured at 1 hr; type: ADME, Macaca mulatta, Microsome; settings: rhesus monkey, read-out: Stability; outline: as §3
[13] = Metabolic stability in dog liver microsomes assessed as compound remaining at 2 uM measured at 1 hr; type: ADME, Canis lupus familiaris, Microsome; settings: read-out: Stability; outline: as §3
[14] = Terminal half life in CD1 mouse at 10 mg/kg, iv; type: ADME, organism-based; design: dose 10 mg/kg, route intravenous; settings: in vivo, read-out: beta t1/2 (converted); outline: as §2
Liver microsomes = assay: Metabolic stability in rat liver microsomes at 2 uM measured at 1 hr; type: ADME, Microsome; outline: as §3
[15] = Tmax in CD1 mouse at 10 mg/kg, iv; type: ADME, organism-based; design: dose 10 mg/kg, route intravenous; settings: in vivo; outline: as §2
Mus musculus [16] = assay: Total unbound AUC (0 to infinity) in CD1 mouse at 50 mg/kg, po; type: ADME, organism-based; design: dose 50 mg/kg, route oral; settings: in vivo
[17] = target: T2, Glucocorticoid receptor (Homo sapiens) (UniProt P04150); assay: Transactivation of glucocorticoid receptor in HEK293 cells co-transfected with GRE assessed as induction of GRE-dependent gene expression at 100 ug/ml after 6 hrs by luciferase reporter gene assay; type: cell-based
T2 sequence (whole entry): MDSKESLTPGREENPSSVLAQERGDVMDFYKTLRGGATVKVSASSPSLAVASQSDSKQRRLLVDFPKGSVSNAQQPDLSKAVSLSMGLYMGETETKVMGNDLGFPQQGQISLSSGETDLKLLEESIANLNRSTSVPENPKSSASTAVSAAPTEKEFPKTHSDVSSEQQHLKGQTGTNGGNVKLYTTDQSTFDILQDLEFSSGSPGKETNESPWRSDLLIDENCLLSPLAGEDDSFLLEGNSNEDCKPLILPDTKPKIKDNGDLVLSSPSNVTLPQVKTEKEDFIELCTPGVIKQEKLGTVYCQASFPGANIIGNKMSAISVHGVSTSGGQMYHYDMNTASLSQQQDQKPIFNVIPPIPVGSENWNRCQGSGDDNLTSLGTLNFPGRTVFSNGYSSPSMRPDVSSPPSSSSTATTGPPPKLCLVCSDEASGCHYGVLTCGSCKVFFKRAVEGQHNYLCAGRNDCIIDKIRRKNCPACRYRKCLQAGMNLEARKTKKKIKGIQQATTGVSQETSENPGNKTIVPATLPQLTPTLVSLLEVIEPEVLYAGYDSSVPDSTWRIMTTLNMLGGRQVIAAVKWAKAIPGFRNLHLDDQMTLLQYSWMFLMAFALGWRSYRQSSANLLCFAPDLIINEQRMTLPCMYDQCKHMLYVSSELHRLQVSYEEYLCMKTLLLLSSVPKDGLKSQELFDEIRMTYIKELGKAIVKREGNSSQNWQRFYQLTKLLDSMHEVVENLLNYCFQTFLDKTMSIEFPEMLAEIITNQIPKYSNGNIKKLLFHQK
Outline: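 HEK-293 cells stably transfected with a GRE-driven luciferase reporter were exposed to drug at 0.01–100 μg/ml for 6 h. Cells were washed with PBS and lysed, and luciferase activity was measured by luminometer.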

[18] = Terminal half life in CD1 mouse at 50 mg/kg, po; type: ADME, organism-based; design: dose 50 mg/kg, route oral; settings: in vivo, read-out: beta t1/2 (converted); outline: as §1
[19] = Volume of distribution at steady state in CD1 mouse at 10 mg/kg, iv; type: ADME, organism-based; design: dose 10 mg/kg, route intravenous; settings: in vivo, read-out: Vdss; outline: as §2
[20] = Clearance in CD1 mouse at 10 mg/kg, iv; type: ADME, organism-based; design: dose 10 mg/kg, route intravenous; settings: in vivo; outline: as §2
Mus musculus [21] = assay: Oral bioavailability in CD1 mouse at 50 mg/kg; type: ADME, organism-based; settings: in vivo; outline: as §1

Structure (SMILES) | Activity [1] [%] | EC50 [2] [nM] | Activity (C2C12) | also measured
C[C@]12CCC(=O)C=C1CC[C@@H]1C2=CC[C@@]2(C)[C@H]1CC[C@]2(O)C(=O)CO | 49.2 | 62.9 |  | 
CCCN(CCC)CC(=O)[C@@]1(O)CC[C@H]2[C@@H]3CCC4=CC(=O)CC[C@]4(C)C3=CC[C@@]21C | 21.8 |  |  | 
CC[C@@H]1C[C@H]2[C@@H]3CCC4=CC(=O)C=C[C@]4(C)C3=CC[C@]2(C)[C@H]1C(=O)CO | 27 | 89.5 | Toxic | 
C[C@]12C=CC(=O)C=C1CC[C@@H]1C2=CC[C@@]2(C)[C@H]1CC[C@]2(O)C(=O)CO | 57.6 | 129 |  | 
CC(=O)OCC(=O)C1=CC[C@H]2[C@@H]3CCC4=CC(=O)C=C[C@]4(C)C3=CC[C@]12C | 15.3 |  |  | 
C[C@@H]1C[C@H]2[C@@H]3CCC4=CC(=O)C=C[C@]4(C)C3=CC[C@]2(C)[C@H]1C(=O)CO | 54.2 | 56.4 | Non-toxic | AUC(0-t) [3]: 22000 ng·h/mL; MRT [4]: 17.3 min; fCmax (Mus musculus [5]): 8637 ng/mL; fCmax (Mus musculus [6]): 10203 ng/mL; fAUC (Mus musculus [7]): 3457 ng·h/mL; remaining at 1 h, 2 µM [8]: ≥ 80%; AUC(0-t) [9]: 3450 ng·h/mL; remaining at 1 h, 2 µM [10]: 34%; Tmax [11]: 60 min; remaining at 1 h, 2 µM [12]: ≥ 80%; remaining at 1 h, 2 µM [13]: ≥ 80%; half-life [14]: 40 min; Stability (Liver microsomes): Unstable; Tmax [15]: 5 min; fAUC (Mus musculus [16]): 22031 ng·h/mL; Activity [17]: inactive; half-life [18]: 39.5 min; Vd [19]: 0.874 L/kg; clearance [20]: 48.2 mL/min/kg; F (Mus musculus [21]): 128%
CCCC[C@@H]1C[C@H]2[C@@H]3CCC4=CC(=O)C=C[C@]4(C)C3=CC[C@]2(C)[C@H]1C(=O)CO | 6.9 | > 10000 | Toxic | 
C[C@H]1C[C@H]2[C@@H]3CCC4=CC(=O)C=C[C@]4(C)C3=CC[C@]2(C)[C@@]1(O)C(=O)CO | 44.5 |  | Non-toxic | 
CC(=O)OCC(=O)[C@H]1[C@H](C)C[C@H]2[C@@H]3CCC4=CC(=O)C=C[C@]4(C)C3=CC[C@@]21C | 48.8 | 54.1 | Non-toxic | Activity [17]: inactive
C[C@]12C=CC(=O)C=C1CC[C@@H]1C2=CC[C@]2(C)C(C(=O)CO)=CC[C@@H]12 | 16.7 | 495 |  | 

Continued, in another order:

Activity [1] [%] | EC50 [2] [nM] | Structure (SMILES) | Activity (C2C12) | also measured
19.9 |  | C[C@@H]1C[C@H]2[C@@H]3CCC4=CC(=O)CC[C@]4(C)C3=CC[C@]2(C)[C@H]1C(=O)CN1CCCC1 | Non-toxic | 
37.7 | 723 | CCCN(CCC)CC(=O)[C@H]1[C@H](C)C[C@H]2[C@@H]3CCC4=CC(=O)CC[C@]4(C)C3=CC[C@@]21C | Non-toxic | 
24.7 | 1850 | C[C@]12CCC(=O)C=C1CC[C@@H]1C2=CC[C@@]2(C)[C@H]1CC[C@]2(O)C(=O)CN1CCCC1 |  | 
28.7 | 1740 | C[C@]12CCC(=O)C=C1CC[C@@H]1C2=CC[C@@]2(C)[C@H]1CC[C@]2(O)C(=O)CN1CCOCC1 |  | 
22.7 | 5240 | C[C@@H]1C[C@H]2[C@@H]3CCC4=CC(=O)CC[C@]4(C)C3=CC[C@]2(C)[C@H]1C(=O)CN1CCOCC1 | Non-toxic | 
8.5 | > 10000 | CCCC[C@@H]1C[C@H]2[C@@H]3CCC4=CC(=O)CC[C@]4(C)C3=CC[C@]2(C)[C@H]1C(=O)CO | Toxic | 
51.5 |  | CC(=O)OCC(=O)[C@@]1(O)CC[C@H]2[C@@H]3CCC4=CC(=O)CC[C@]4(C)C3=CC[C@@]21C |  | Activity [17]: inactive
14.7 | > 10000 | C[C@@H]1C[C@H]2[C@@H]3CCC4=CC(=O)CC[C@]4(C)C3=CC[C@]2(C)[C@H]1C(=O)CN1CCN(C)CC1 | Non-toxic | 
23.5 | 5780 | CN1CCN(CC(=O)[C@@]2(O)CC[C@H]3[C@@H]4CCC5=CC(=O)CC[C@]5(C)C4=CC[C@@]32C)CC1 |  | 
